{
  "source": "ChEMBL document CHEMBL1772977",
  "about": "“Synthesis and biological evaluation of novel 4-benzylpiperazine ligands for sigma-1 receptor imaging” (Bioorg Med Chem, 2011)",
  "format_in_all_cases": "ADME, organism-based",
  "key": {"Heart [1]": {"test_system": "Heart", "assay": "Biodistribution in ICR mouse heart at 1 uCi, iv after 60 mins postinjection", "details": "in vivo, 1 h", "procedure,_shortened": "(§1)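 Female ICR mice (18–22 g, n = 5) received HPLC-purified radiotracer by tail vein (0.1 mL). They were killed by cervical fracture at the stated times. Blood and organs were removed, weighed and gamma-counted. Uptake expressed as percent injected dose per gram of tissue (%ID/g), given as mean with SD.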"}, "Thyroid gland [2]": {"test_system": "Thyroid gland", "assay": "Biodistribution in ICR mouse thyroid at 1 uCi, iv after 60 mins postinjection", "details": "in vivo, 1 h", "procedure,_shortened": "(§2)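 Female ICR mice (18–22 g, n = 5) received HPLC-purified radioiodinated tracer by tail vein (0.1 mL, 1 µCi). They were killed by cervical fracture at 15, 30, 60, 120 or 240 min post-injection. Blood and organs were removed, weighed and gamma-counted. Uptake is expressed as %ID/g, mean ± SD, n = 4–5.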"}, "Liver [3]": {"test_system": "Liver", "assay": "Biodistribution in ICR mouse liver at 1 uCi, iv after 240 mins postinjection", "details": "in vivo, 4 h", "procedure,_shortened": "as §1"}, "Spleen [4]": {"test_system": "Spleen", "assay": "Biodistribution in ICR mouse spleen at 1 uCi, iv after 240 mins postinjection", "details": "in vivo, 4 h", "procedure,_shortened": "as §1"}, "Mus musculus [5]": {"test_system": "Mus musculus", "assay": "Biodistribution in ICR mouse small intestine at 1 uCi, iv after 60 mins postinjection", "details": "in vivo, 1 h", "procedure,_shortened": "as §1"}, "Lung [6]": {"test_system": "Lung", "assay": "Biodistribution in ICR mouse lung at 1 uCi, iv after 120 mins postinjection", "details": "in vivo, 2 h", "procedure,_shortened": "as §1"}, "Muscle tissue [7]": {"test_system": "Muscle tissue", "assay": "Biodistribution in ICR mouse muscle at 1 uCi, iv after 30 mins postinjection", "details": "in vivo, 0.5 h", "procedure,_shortened": "as §1"}, "Liver [8]": {"test_system": "Liver", "assay": "Biodistribution in ICR mouse liver at 1 uCi, iv after 15 mins postinjection", "details": "in vivo, 0.25 h", "procedure,_shortened": "as §1"}, "Muscle tissue [9]": {"test_system": "Muscle tissue", "assay": "Biodistribution in ICR mouse muscle at 1 uCi, iv after 240 mins postinjection", "details": "in vivo, 4 h", "procedure,_shortened": "as §1"}, "Stomach [10]": {"test_system": "Stomach", "assay": "Biodistribution in ICR mouse stomach at 1 uCi, iv measured per organ after 60 mins postinjection", "details": "in vivo, 1 h", "procedure,_shortened": "as §2"}, "Heart [11]": {"test_system": "Heart", "assay": "Biodistribution in ICR mouse heart at 1 uCi, iv after 240 mins postinjection", "details": "in vivo, 4 h", "procedure,_shortened": "as §1"}, "Mus musculus [12]": {"test_system": "Mus musculus", "assay": "Biodistribution in ICR mouse small intestine at 1 uCi, iv after 30 mins postinjection", "details": "in vivo, 0.5 h", "procedure,_shortened": "as §1"}, "Stomach [13]": {"test_system": "Stomach", "assay": "Biodistribution in ICR mouse stomach at 1 uCi, iv measured per organ after 15 mins postinjection", "details": "in vivo, 0.25 h"}, "Kidney [14]": {"test_system": "Kidney", "assay": "Biodistribution in ICR mouse kidney at 1 uCi, iv after 15 mins postinjection", "details": "in vivo, 0.25 h", "procedure,_shortened": "as §1"}, "Spleen [15]": {"test_system": "Spleen", "assay": "Biodistribution in ICR mouse spleen at 1 uCi, iv after 60 mins postinjection", "details": "in vivo, 1 h", "procedure,_shortened": "as §1"}, "Heart [16]": {"test_system": "Heart", "assay": "Biodistribution in ICR mouse heart at 1 uCi, iv after 120 mins postinjection", "details": "in vivo, 2 h", "procedure,_shortened": "as §1"}, "Blood [17]": {"test_system": "Blood", "assay": "Biodistribution in ICR mouse blood at 1 uCi, iv after 15 mins postinjection", "details": "in vivo, 0.25 h", "procedure,_shortened": "as §1"}, "Stomach [18]": {"test_system": "Stomach", "assay": "Biodistribution in ICR mouse stomach at 1 uCi, iv measured per organ after 240 mins postinjection", "details": "in vivo, 4 h"}, "Thyroid gland [19]": {"test_system": "Thyroid gland", "assay": "Biodistribution in ICR mouse thyroid at 1 uCi, iv after 240 mins postinjection", "details": "in vivo, 4 h", "procedure,_shortened": "as §2"}, "Brain": {"test_system": "Brain", "assay": "Biodistribution in ICR mouse brain at 1 uCi, iv after 60 mins postinjection", "details": "in vivo, 1 h", "procedure,_shortened": "as §1"}, "Lung [20]": {"test_system": "Lung", "assay": "Biodistribution in ICR mouse lung at 1 uCi, iv after 240 mins postinjection", "details": "in vivo, 4 h", "procedure,_shortened": "as §1"}, "Lung [21]": {"test_system": "Lung", "assay": "Biodistribution in ICR mouse lung at 1 uCi, iv after 15 mins postinjection", "details": "in vivo, 0.25 h", "procedure,_shortened": "as §1"}, "Kidney [22]": {"test_system": "Kidney", "assay": "Biodistribution in ICR mouse kidney at 1 uCi, iv after 60 mins postinjection", "details": "in vivo, 1 h", "procedure,_shortened": "as §1"}, "Spleen [23]": {"test_system": "Spleen", "assay": "Biodistribution in ICR mouse spleen at 1 uCi, iv after 120 mins postinjection", "details": "in vivo, 2 h", "procedure,_shortened": "as §1"}, "Blood [24]": {"test_system": "Blood", "assay": "Biodistribution in ICR mouse blood at 1 uCi, iv after 240 mins postinjection", "details": "in vivo, 4 h", "procedure,_shortened": "as §1"}, "Muscle tissue [25]": {"test_system": "Muscle tissue", "assay": "Biodistribution in ICR mouse muscle at 1 uCi, iv after 15 mins postinjection", "details": "in vivo, 0.25 h", "procedure,_shortened": "as §1"}, "Mus musculus [26]": {"test_system": "Mus musculus", "assay": "Biodistribution in ICR mouse small intestine at 1 uCi, iv after 15 mins postinjection", "details": "in vivo, 0.25 h", "procedure,_shortened": "as §1"}, "Liver [27]": {"test_system": "Liver", "assay": "Biodistribution in ICR mouse liver at 1 uCi, iv after 30 mins postinjection", "details": "in vivo, 0.5 h", "procedure,_shortened": "as §1"}},
  "data": [
    {"compound": "[125I]c1ccc(CN2CCN(Cc3ccc4c(c3)OCO4)CC2)cc1", "values": [
      {"measurement": "Drug uptake", "setting": "Heart [1]", "result": 1.71, "unit": "% ID/g"},
      {"measurement": "Drug uptake", "setting": "Thyroid gland [2]", "result": 1.53, "unit": "% ID/g"},
      {"measurement": "Drug uptake", "setting": "Liver [3]", "result": 3.95, "unit": "% ID/g"},
      {"measurement": "Drug uptake", "setting": "Spleen [4]", "result": 2.83, "unit": "% ID/g"},
      {"measurement": "Drug uptake", "setting": "Mus musculus [5]", "result": 7.45, "unit": "% ID/g"},
      {"measurement": "Drug uptake", "setting": "Lung [6]", "result": 4.91, "unit": "% ID/g"},
      {"measurement": "Drug uptake", "setting": "Muscle tissue [7]", "result": 1.78, "unit": "% ID/g"},
      {"measurement": "Drug uptake", "setting": "Liver [8]", "result": 9, "unit": "% ID/g"},
      {"measurement": "Drug uptake", "setting": "Muscle tissue [9]", "result": 0.72, "unit": "% ID/g"},
      {"measurement": "Drug uptake", "setting": "Stomach [10]", "result": 1.78, "unit": "%ID"},
      {"measurement": "Drug uptake", "setting": "Heart [11]", "result": 0.75, "unit": "% ID/g"},
      {"measurement": "Drug uptake", "setting": "Mus musculus [12]", "result": 10.21, "unit": "% ID/g"},
      {"measurement": "Drug uptake", "setting": "Stomach [13]", "result": 2.32, "unit": "%ID"},
      {"measurement": "Drug uptake", "setting": "Kidney [14]", "result": 12.72, "unit": "% ID/g"},
      {"measurement": "Drug uptake", "setting": "Spleen [15]", "result": 5.7, "unit": "% ID/g"},
      {"measurement": "Drug uptake", "setting": "Heart [16]", "result": 1.24, "unit": "% ID/g"},
      {"measurement": "Drug uptake", "setting": "Blood [17]", "result": 1.34, "unit": "% ID/g"},
      {"measurement": "Drug uptake", "setting": "Stomach [18]", "result": 1.68, "unit": "%ID"},
      {"measurement": "Drug uptake", "setting": "Thyroid gland [19]", "result": 1.22, "unit": "% ID/g"},
      {"measurement": "Drug uptake", "setting": "Brain", "result": 4.63, "unit": "% ID/g"},
      {"measurement": "Drug uptake", "setting": "Lung [20]", "result": 2.69, "unit": "% ID/g"},
      {"measurement": "Drug uptake", "setting": "Lung [21]", "result": 12.49, "unit": "% ID/g"},
      {"measurement": "Drug uptake", "setting": "Kidney [22]", "result": 8.73, "unit": "% ID/g"},
      {"measurement": "Drug uptake", "setting": "Spleen [23]", "result": 4.79, "unit": "% ID/g"},
      {"measurement": "Drug uptake", "setting": "Blood [24]", "result": 0.72, "unit": "% ID/g"},
      {"measurement": "Drug uptake", "setting": "Muscle tissue [25]", "result": 2.35, "unit": "% ID/g"},
      {"measurement": "Drug uptake", "setting": "Mus musculus [26]", "result": 5.77, "unit": "% ID/g"},
      {"measurement": "Drug uptake", "setting": "Liver [27]", "result": 6.39, "unit": "% ID/g"}
    ]}
  ]
}
